Peptide text beside a SMILES is read from it. * marks the point of attachment. Cbz = O=C(OCc1ccccc1)*
Experiments:
[1] = Cytotoxicity against human IPC227F cells after 48 hrs using Hoechst 33342 dye-based fluorescence microplate reader; format: functional, cell-based
In short: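 Attached IPC227F human ocular melanoma cells were seeded and grown 24 h at 37 °C, 5% CO2, in DMEM with 10% fetal calf serum. Cells were then given fresh medium with increasing drug concentrations from DMSO stocks (DMSO final 0.025%) for 48 h, PBS-washed and frozen at -80 °C. Hoechst 33342 staining followed at room temperature in the dark. Fluorescence was read at 360/460 nm, survival was expressed as % of untreated control, and IC50 determined.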

[2] = Drug uptake in tumor of mouse xenografted with mouse B16 cells assessed per gram of tissue after 15 mins; format: ADME, Neoplasm; conditions: in vivo, 0.25 h
[3] = Drug uptake in tumor of mouse xenografted with mouse B16 cells assessed per gram of tissue after 3 hrs; format: ADME, Neoplasm; conditions: in vivo
[4] = Drug uptake in tumor of mouse xenografted with mouse B16 cells after 6 hrs; format: ADME, Neoplasm; conditions: in vivo
[5] = Ratio of drug level in tumor to blood in mouse; format: ADME, organism-based
[6] = Drug uptake in tumor of mouse xenografted with mouse B16 cells assessed per gram of tissue after 72 hrs; format: ADME, Neoplasm; conditions: in vivo

Compound	IC50 [1] [µM]	also measured
CCN(CC)CCNC(=O)c1ccc(C(=O)N[C@@H](CC(C)C)C(=O)N[C@@H](CC(C)C)C(=O)N[C@H](C=O)CC(C)C)cc1	0.64	
CCN(CC)CCNC(=O)c1ccc(C(=O)N[C@@H](Cc2ccccc2)C(=O)N[C@@H](CC(C)C)C(=O)N[C@H](/C=C/S(C)(=O)=O)CC(C)C)cc1	120	
CCN(CC)CCNC(=O)c1ccc(C(=O)N[C@@H](Cc2ccccc2)C(=O)N[C@@H](CC(C)C)C(=O)N[C@H](C=O)CC(C)C)cc1	11.9	
CCCN(CCC)CCCCNC(=O)c1ccc(C(=O)N[C@@H](CC(C)C)C(=O)N[C@@H](CC(C)C)C(=O)N[C@H](C=O)CC(C)C)cc1	4.18	
CC(C)C[C@@H](C=O)NC(=O)[C@H](CC(C)C)NC(=O)[C@H](CC(C)C)NC(=O)OCc1ccccc1 [MG-132] (Cbz-Leu-Leu-Leu-aldehyde)	0.077	
CCN(CC)CCNC(=O)c1ccc(C(=O)N[C@@H](CC(C)C)C(=O)N[C@@H](CC(C)C)C(=O)N[C@H](C=O)CC(C)C)c([125I])c1		Drug uptake [2]: 2.7%; Drug uptake [3]: 1.2%; Drug uptake [4]: 1.2%; Kp [5]: ≥ 1
CCCN(CCC)CCCCNC(=O)c1ccc([125I])cc1		Drug uptake [6]: 3.2%
CCN(CC)CCNC(=O)c1ccc(C(=O)N[C@@H](Cc2ccccc2)C(=O)N[C@H](/C=C/S(C)(=O)=O)CC(C)C)cc1	94.5	
CCCN(CCC)CCNC(=O)c1ccc(C(=O)N[C@@H](CC(C)C)C(=O)N[C@@H](CC(C)C)C(=O)N[C@H](C=O)CC(C)C)cc1	0.71	
CCN(CC)CCNC(=O)c1ccc(C(=O)N[C@@H](CC(C)C)C(=O)N[C@@H](CC(C)C)C(=O)N[C@H](/C=C/S(C)(=O)=O)CC(C)C)cc1	28.7	
CCN(CC)CCNC(=O)c1ccc(C(=O)N[C@@H](Cc2ccccc2)C(=O)N[C@H](C=O)CC(C)C)cc1	20.9	

Reference: ChEMBL document CHEMBL1909632, “New aldehyde and vinylsulfone proteasome inhibitors for targeted melanoma therapy” (Eur J Med Chem, 2011)
